Results: ChEMBL document CHEMBL5712901, “DOT1L inhibition blocks multiple myeloma cell proliferation by suppressing IRF4-MYC signaling” (2019)
Calls of active or inactive are those of the source. The calls are words filed in the database; no cut-off is given here.

Tests used:
MM1.S [1] = test: Upregulation of DOT1L in human MM1.S cells by qRT-PCR analysis; assay type: functional, cell-based
Summary of the method: (§1)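 Basal DOT1L transcript in untreated myeloma cell lines measured by qRT-PCR, normalized to ACTB; mean of 3 replicates with SEM.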

KMS-11 = test: Upregulation of DOT1L in human KMS-11 cells by qRT-PCR analysis; assay type: functional, cell-based; summary of the method: as §1
RPMI-8226 [2] = test: Upregulation of ACOT11 gene in human RPMI-8226 cells at 1 uM for 6 days by; assay type: functional, cell-based; conditions: time 6.0 day
RPMI-8226 [3] = test: Upregulation of ALPK1 gene in human RPMI-8226 cells at 1 uM for 6 days by; assay type: functional, cell-based; conditions: time 6.0 day
RPMI-8226 [4] = test: Upregulation of APOL4 gene in human RPMI-8226 cells at 1 uM for 6 days by; assay type: functional, cell-based; conditions: time 6.0 day
RPMI-8226 [5] = test: Upregulation of BMF gene in human RPMI-8226 cells at 1 uM for 6 days by; assay type: functional, cell-based; conditions: time 6.0 day
RPMI-8226 [6] = test: Upregulation of CCL2 gene in human RPMI-8226 cells at 1 uM for 6 days by; assay type: functional, cell-based; conditions: time 6.0 day
RPMI-8226 [7] = test: Upregulation of CPQ gene in human RPMI-8226 cells at 1 uM for 6 days by; assay type: functional, cell-based; conditions: time 6.0 day
Summary of the method: (§2)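 Human myeloma lines RPMI-8226 and MM.1S exposed to 1 μM DOT1L inhibitor, or DMSO, for 6 days. Whole-genome expression profiled on gene expression microarray.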

RPMI-8226 [8] = test: Upregulation of FAM200B gene in human RPMI-8226 cells at 1 uM for 6 days by; assay type: functional, cell-based; conditions: time 6.0 day; summary of the method: as §2
RPMI-8226 [9] = test: Upregulation of FCGR2B gene in human RPMI-8226 cells at 1 uM for 6 days by; assay type: functional, cell-based; conditions: time 6.0 day; summary of the method: as §2
RPMI-8226 [10] = test: Upregulation of FNBP1 gene in human RPMI-8226 cells at 1 uM for 6 days by; assay type: functional, cell-based; conditions: time 6.0 day
RPMI-8226 [11] = test: Upregulation of GLYATL1 gene in human RPMI-8226 cells at 1 uM for 6 days by; assay type: functional, cell-based; conditions: time 6.0 day; summary of the method: as §2
RPMI-8226 [12] = test: Upregulation of HLA-DPB1 gene in human RPMI-8226 cells at 1 uM for 6 days by; assay type: functional, cell-based; conditions: time 6.0 day
RPMI-8226 [13] = test: Upregulation of HLA-DRB5 gene in human RPMI-8226 cells at 1 uM for 6 days by; assay type: functional, cell-based; conditions: time 6.0 day
RPMI-8226 [14] = test: Upregulation of HOXB6 gene in human RPMI-8226 cells at 1 uM for 6 days by; assay type: functional, cell-based; conditions: time 6.0 day
RPMI-8226 [15] = test: Upregulation of IFIT1 gene in human RPMI-8226 cells at 1 uM for 6 days by; assay type: functional, cell-based; conditions: time 6.0 day
RPMI-8226 [16] = test: Upregulation of MS4A4A gene in human RPMI-8226 cells at 1 uM for 6 days by; assay type: functional, cell-based; conditions: time 6.0 day
RPMI-8226 [17] = test: Upregulation of PRRT2 gene in human RPMI-8226 cells at 1 uM for 6 days by; assay type: functional, cell-based; conditions: time 6.0 day
RPMI-8226 [18] = test: Upregulation of PTGER4 gene in human RPMI-8226 cells at 1 uM for 6 days by; assay type: functional, cell-based; conditions: time 6.0 day
RPMI-8226 [19] = test: Upregulation of PTPRD gene in human RPMI-8226 cells at 1 uM for 6 days by; assay type: functional, cell-based; conditions: time 6.0 day
RPMI-8226 [20] = test: Upregulation of PYCARD gene in human RPMI-8226 cells at 1 uM for 6 days by; assay type: functional, cell-based; conditions: time 6.0 day
RPMI-8226 [21] = test: Upregulation of RORC gene in human RPMI-8226 cells at 1 uM for 6 days by; assay type: functional, cell-based; conditions: time 6.0 day
RPMI-8226 [22] = test: Upregulation of S100A10 gene in human RPMI-8226 cells at 1 uM for 6 days by; assay type: functional, cell-based; conditions: time 6.0 day
RPMI-8226 [23] = test: Upregulation of SAP30L gene in human RPMI-8226 cells at 1 uM for 6 days by; assay type: functional, cell-based; conditions: time 6.0 day
MM1.S [24] = test: Upregulation of BCL6 gene in human MM1.S cells at 1 uM for 6 days by; assay type: functional, cell-based; conditions: time 6.0 day
MM1.S [25] = test: Upregulation of CARD6 gene in human MM1.S cells at 1 uM for 6 days by; assay type: functional, cell-based; conditions: time 6.0 day
MM1.S [26] = test: Upregulation of CCDC74B gene in human MM1.S cells at 1 uM for 6 days by; assay type: functional, cell-based; conditions: time 6.0 day
MM1.S [27] = test: Upregulation of CMTM3 gene in human MM1.S cells at 1 uM for 6 days by; assay type: functional, cell-based; conditions: time 6.0 day; summary of the method: as §2
MM1.S [28] = test: Upregulation of EMILIN2 gene in human MM1.S cells at 1 uM for 6 days by; assay type: functional, cell-based; conditions: time 6.0 day; summary of the method: as §2
MM1.S [29] = test: Upregulation of ENC1 gene in human MM1.S cells at 1 uM for 6 days by; assay type: functional, cell-based; conditions: time 6.0 day; summary of the method: as §2
MM1.S [30] = test: Upregulation of FCGR2B gene in human MM1.S cells at 1 uM for 6 days by; assay type: functional, cell-based; conditions: time 6.0 day; summary of the method: as §2
MM1.S [31] = test: Upregulation of GLYATL1 gene in human MM1.S cells at 1 uM for 6 days by; assay type: functional, cell-based; conditions: time 6.0 day; summary of the method: as §2
MM1.S [32] = test: Upregulation of GPD2 gene in human MM1.S cells at 1 uM for 6 days by; assay type: functional, cell-based; conditions: time 6.0 day; summary of the method: as §2
MM1.S [33] = test: Upregulation of ID1 gene in human MM1.S cells at 1 uM for 6 days by; assay type: functional, cell-based; conditions: time 6.0 day
MM1.S [34] = test: Upregulation of IFITM3 gene in human MM1.S cells at 1 uM for 6 days by; assay type: functional, cell-based; conditions: time 6.0 day
MM1.S [35] = test: Upregulation of MILR1 gene in human MM1.S cells at 1 uM for 6 days by; assay type: functional, cell-based; conditions: time 6.0 day
MM1.S [36] = test: Upregulation of NRIP1 gene in human MM1.S cells at 1 uM for 6 days by; assay type: functional, cell-based; conditions: time 6.0 day
MM1.S [37] = test: Upregulation of NTNG1 gene in human MM1.S cells at 1 uM for 6 days by; assay type: functional, cell-based; conditions: time 6.0 day
MM1.S [38] = test: Upregulation of PPP1R1C gene in human MM1.S cells at 1 uM for 6 days by; assay type: functional, cell-based; conditions: time 6.0 day
MM1.S [39] = test: Upregulation of RAB37 gene in human MM1.S cells at 1 uM for 6 days by; assay type: functional, cell-based; conditions: time 6.0 day
MM1.S [40] = test: Upregulation of RIMBP3 gene in human MM1.S cells at 1 uM for 6 days by; assay type: functional, cell-based; conditions: time 6.0 day
MM1.S [41] = test: Upregulation of RORC gene in human MM1.S cells at 1 uM for 6 days by; assay type: functional, cell-based; conditions: time 6.0 day
MM1.S [42] = test: Upregulation of TTC39C gene in human MM1.S cells at 1 uM for 6 days by; assay type: functional, cell-based; conditions: time 6.0 day
RPMI-8226 [43] = test: Antiproliferative activity against human RPMI-8226 cells treated 3 days at 1 uM; assay type: functional, cell-based; conditions: time 3.0 day
Summary of the method: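 Cell lines in 6-well plates, 2 × 10^4 to 8 × 10^5 cells/well, exposed to DOT1L inhibitor at 0.25-1 μM or DMSO, with medium and drug refreshed every 3 days. Viability read with Cell Counting Kit-8 on a microplate reader. Values normalized to untreated cells; mean of 3 replications ± SEM.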

MM1.S [44] = test: Induction of apoptosis in human MM1.S cells assessed as early apoptotic cells at 1 uM for 6 days by annexin-V based propidium iodide staining based flow cytometric analysis (reference value: 7.39%); assay type: functional; conditions: time 6 day
MM1.S [45] = test: Induction of apoptosis in human MM1.S cells assessed as necrotic cells at 1 uM for 6 days by annexin-V based propidium iodide staining based flow cytometric analysis (reference value: 1.8%); assay type: functional; conditions: time 6 day
MM1.S [46] = test: Induction of apoptosis in human MM1.S cells assessed as late apoptotic cells at 1 uM for 3 days by annexin-V based propidium iodide staining based flow cytometric analysis (reference value: 0.15%); assay type: functional; conditions: time 3 day
RPMI-8226 [47] = test: Upregulation of IFN in human RPMI-8226 cells assessed as increase in IFITM1 gene at 1 uM for 6 days by qRT-PCR analysis; conditions: time 6.0 day

Q: For `CC(C)N(CCCNC(=O)Nc1ccc(C(C)(C)C)cc1)C[C@H]1O[C@@H](n2cc(Br)c3c(N)ncnc32)[C@H](O)[C@@H]1O`, which Activity (MM1.S [1]) is on record?
A: Active

Q: What about the Activity (KMS-11) of the same compound?
A: Active

Q: What about the Activity (RPMI-8226 [2]) of the same compound?
A: Active

Q: And the Activity (RPMI-8226 [3])?
A: Active

Q: And the Activity (RPMI-8226 [4])?
A: Active

Q: What about the Activity (RPMI-8226 [5]) of the same compound?
A: Active

Q: What about the Activity (RPMI-8226 [6]) of the same compound?
A: Active

Q: And the Activity (RPMI-8226 [7])?
A: Active

Q: And the Activity (RPMI-8226 [8])?
A: Active

Q: What about the Activity (RPMI-8226 [9]) of the same compound?
A: Active

Q: What about the Activity (RPMI-8226 [10]) of the same compound?
A: Active

Q: What about the Activity (RPMI-8226 [11]) of the same compound?
A: Active

Q: And the Activity (RPMI-8226 [12])?
A: Active

Q: And the Activity (RPMI-8226 [13])?
A: Active

Q: What about the Activity (RPMI-8226 [14]) of the same compound?
A: Active

Q: And the Activity (RPMI-8226 [15])?
A: Active

Q: What about the Activity (RPMI-8226 [16]) of the same compound?
A: Active

Q: What about the Activity (RPMI-8226 [17]) of the same compound?
A: Active

Q: And the Activity (RPMI-8226 [18])?
A: Active

Q: What about the Activity (RPMI-8226 [19]) of the same compound?
A: Active

Q: What about the Activity (RPMI-8226 [20]) of the same compound?
A: Active

Q: And the Activity (RPMI-8226 [21])?
A: Active

Q: And the Activity (RPMI-8226 [22])?
A: Active

Q: What about the Activity (RPMI-8226 [23]) of the same compound?
A: Active

Q: What about the Activity (MM1.S [24]) of the same compound?
A: Active

Q: And the Activity (MM1.S [25])?
A: Active

Q: And the Activity (MM1.S [26])?
A: Active

Q: And the Activity (MM1.S [27])?
A: Active

Q: And the Activity (MM1.S [28])?
A: Active

Q: And the Activity (MM1.S [29])?
A: Active

Q: What about the Activity (MM1.S [30]) of the same compound?
A: Active

Q: What about the Activity (MM1.S [31]) of the same compound?
A: Active

Q: What about the Activity (MM1.S [32]) of the same compound?
A: Active

Q: And the Activity (MM1.S [33])?
A: Active

Q: And the Activity (MM1.S [34])?
A: Active

Q: And the Activity (MM1.S [35])?
A: Active

Q: And the Activity (MM1.S [36])?
A: Active

Q: What about the Activity (MM1.S [37]) of the same compound?
A: Active

Q: What about the Activity (MM1.S [38]) of the same compound?
A: Active

Q: And the Activity (MM1.S [39])?
A: Active

Q: What about the Activity (MM1.S [40]) of the same compound?
A: Active

Q: And the Activity (MM1.S [41])?
A: Active

Q: What about the Activity (MM1.S [42]) of the same compound?
A: Active

Q: What does the source list for `CC(C)N(C[C@H]1O[C@@H](n2cnc3c(N)ncnc32)[C@H](O)[C@@H]1O)[C@H]1C[C@@H](CCc2nc3cc(C(C)(C)C)ccc3[nH]2)C1` [PINOMETOSTAT]?
A: Activity (RPMI-8226 [43]): Active; Activity (MM1.S [44]): 16.9%; Activity (MM1.S [45]): 2.47%; Activity (MM1.S [46]): 0.083%; Activity (RPMI-8226 [47]): Active
